The values that follow come from ChEMBL document CHEMBL4196166 (J Med Chem, 2018).

The structures appear in SMILES notation.

Series [1] addresses T1, Urokinase-type plasminogen activator (Homo sapiens, UniProt P00749). The experiment in a line: Inhibition of human kidney uPA using Z-Gly-Gly-Arg-AMC as substrate measured over 15 mins by fluorescence assay.
The target in series [2] is T1, Urokinase-type plasminogen activator. The experiment in a line: Inhibition of human kidney uPA using chromogenic H-D-Ile-L-Pro-L-Arg-p-nitoraniline as substrate by fluorescence assay. An outline of the steps:
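Enzyme was uPA from human kidney cells at 10 nM final. […] Absorbance change at 405 nm gave initial rates. IC50 from a sigmoidal fit of % residual activity vs log concentration.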

The target of series [3] is Tissue-type plasminogen activator (Homo sapiens, UniProt P00750). The series is described as follows: Inhibition of tPA (unknown origin) using chromogenic H-D-Ile-L-Pro-L-Arg-p-nitoraniline as substrate by […].
Sequence of Tissue-type plasminogen activator (P00750 whole entry): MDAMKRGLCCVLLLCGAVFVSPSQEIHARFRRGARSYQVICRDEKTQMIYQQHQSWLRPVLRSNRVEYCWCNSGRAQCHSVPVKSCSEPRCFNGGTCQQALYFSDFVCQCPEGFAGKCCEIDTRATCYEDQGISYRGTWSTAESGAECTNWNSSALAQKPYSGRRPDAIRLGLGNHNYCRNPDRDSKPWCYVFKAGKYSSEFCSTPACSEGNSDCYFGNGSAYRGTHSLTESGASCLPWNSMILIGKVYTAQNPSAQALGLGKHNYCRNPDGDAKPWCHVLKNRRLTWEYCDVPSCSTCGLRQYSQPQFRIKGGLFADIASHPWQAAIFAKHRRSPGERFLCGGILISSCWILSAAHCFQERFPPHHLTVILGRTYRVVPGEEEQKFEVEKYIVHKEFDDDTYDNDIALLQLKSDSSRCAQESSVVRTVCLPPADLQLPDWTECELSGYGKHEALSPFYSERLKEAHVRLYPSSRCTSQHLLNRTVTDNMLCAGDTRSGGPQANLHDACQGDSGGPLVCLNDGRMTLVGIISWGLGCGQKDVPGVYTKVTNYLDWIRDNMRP
A further series deals with Plasminogen (Homo sapiens, UniProt P00747). The series is described as follows: Inhibition of plasmin (unknown origin) using chromogenic H-D-Ile-L-Pro-L-Arg-p-nitoraniline as substrate by […].
Sequence of Plasminogen (P00747 97-580 limits assumed): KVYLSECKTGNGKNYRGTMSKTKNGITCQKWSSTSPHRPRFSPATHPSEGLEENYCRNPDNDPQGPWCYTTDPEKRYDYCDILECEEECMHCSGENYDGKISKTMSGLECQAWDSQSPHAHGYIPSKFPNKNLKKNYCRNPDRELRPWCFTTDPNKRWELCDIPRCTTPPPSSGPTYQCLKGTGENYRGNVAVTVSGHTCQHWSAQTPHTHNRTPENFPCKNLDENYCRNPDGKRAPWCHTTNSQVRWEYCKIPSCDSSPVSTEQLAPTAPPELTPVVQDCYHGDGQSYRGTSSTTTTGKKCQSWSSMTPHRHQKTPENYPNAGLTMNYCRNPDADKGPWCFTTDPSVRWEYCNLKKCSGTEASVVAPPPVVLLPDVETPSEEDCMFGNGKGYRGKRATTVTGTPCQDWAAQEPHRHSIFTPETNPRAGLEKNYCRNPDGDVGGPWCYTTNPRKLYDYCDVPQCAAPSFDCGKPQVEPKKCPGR
Sequence of Plasminogen (P00747 581-810 limits assumed): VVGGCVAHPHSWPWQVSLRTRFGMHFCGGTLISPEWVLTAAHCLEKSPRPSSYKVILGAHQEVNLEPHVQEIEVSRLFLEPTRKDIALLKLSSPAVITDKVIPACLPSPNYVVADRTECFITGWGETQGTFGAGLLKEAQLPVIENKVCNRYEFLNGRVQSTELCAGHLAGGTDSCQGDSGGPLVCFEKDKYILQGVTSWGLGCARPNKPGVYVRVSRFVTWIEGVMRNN
The target of the next series is Prothrombin (Homo sapiens, UniProt P00734). The series is described as follows: Inhibition of thrombin (unknown origin) using chromogenic H-D-Ile-L-Pro-L-Arg-p-nitoraniline as substrate by […].
In a further series the target is Plasma kallikrein (Homo sapiens, UniProt P03952). The series is described as follows: Inhibition of human plasma kallikrein using chromogenic L-pyroGlu-L-Pro-L-Arg-p-nitroaniline as substrate by fluorescence assay.
Sequence of Plasma kallikrein (P03952 20-390 limits assumed): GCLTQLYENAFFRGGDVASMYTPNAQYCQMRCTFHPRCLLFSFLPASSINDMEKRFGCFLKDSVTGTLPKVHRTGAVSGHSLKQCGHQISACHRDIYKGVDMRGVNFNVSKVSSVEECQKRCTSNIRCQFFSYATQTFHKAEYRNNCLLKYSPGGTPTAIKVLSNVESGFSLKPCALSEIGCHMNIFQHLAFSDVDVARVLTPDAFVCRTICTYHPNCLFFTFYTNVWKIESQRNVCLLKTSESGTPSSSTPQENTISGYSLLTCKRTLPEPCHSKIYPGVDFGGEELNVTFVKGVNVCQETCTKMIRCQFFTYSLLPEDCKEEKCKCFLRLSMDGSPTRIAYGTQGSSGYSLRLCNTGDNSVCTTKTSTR
Sequence of Plasma kallikrein (P03952 391-638 limits assumed): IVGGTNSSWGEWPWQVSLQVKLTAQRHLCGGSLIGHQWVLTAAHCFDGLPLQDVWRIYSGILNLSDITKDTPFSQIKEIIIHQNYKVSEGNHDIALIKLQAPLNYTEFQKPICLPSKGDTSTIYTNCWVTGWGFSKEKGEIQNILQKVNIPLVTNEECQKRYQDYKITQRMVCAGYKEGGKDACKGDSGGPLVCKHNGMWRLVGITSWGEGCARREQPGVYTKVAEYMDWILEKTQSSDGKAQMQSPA
In the next series the target is Coagulation factor XI (Homo sapiens, UniProt P03951). The experiment in a line: Inhibition of factor 11a (unknown origin) using chromogenic L-pyroGlu-L-Pro-L-Arg-p-nitroaniline as substrate by […].
Sequence of Coagulation factor XI (P03951 19-387 limits assumed): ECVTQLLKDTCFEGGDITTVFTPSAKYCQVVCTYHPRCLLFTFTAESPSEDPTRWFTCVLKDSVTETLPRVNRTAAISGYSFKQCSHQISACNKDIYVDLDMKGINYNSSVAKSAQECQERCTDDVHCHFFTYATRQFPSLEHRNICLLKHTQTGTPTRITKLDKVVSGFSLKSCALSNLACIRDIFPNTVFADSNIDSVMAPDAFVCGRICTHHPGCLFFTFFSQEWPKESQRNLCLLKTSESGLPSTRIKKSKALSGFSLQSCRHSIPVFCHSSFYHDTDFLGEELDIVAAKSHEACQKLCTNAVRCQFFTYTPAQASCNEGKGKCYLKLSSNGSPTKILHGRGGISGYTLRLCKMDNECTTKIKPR
Sequence of Coagulation factor XI (P03951 388-625 limits assumed): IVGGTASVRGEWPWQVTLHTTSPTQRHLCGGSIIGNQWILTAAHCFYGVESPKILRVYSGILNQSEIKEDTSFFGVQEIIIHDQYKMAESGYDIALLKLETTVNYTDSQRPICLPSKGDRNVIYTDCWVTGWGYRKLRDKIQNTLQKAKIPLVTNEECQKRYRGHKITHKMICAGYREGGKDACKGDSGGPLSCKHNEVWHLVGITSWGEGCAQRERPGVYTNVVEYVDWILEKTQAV
In another series the target is Coagulation factor X (Homo sapiens, UniProt P00742). The experiment in a line: Inhibition of factor 10a (unknown origin) using chromogenic H-D-Ile-L-Pro-L-Arg-p-nitoraniline as substrate by fluorescence assay.
Sequence of Coagulation factor X (P00742 41-179 limits assumed): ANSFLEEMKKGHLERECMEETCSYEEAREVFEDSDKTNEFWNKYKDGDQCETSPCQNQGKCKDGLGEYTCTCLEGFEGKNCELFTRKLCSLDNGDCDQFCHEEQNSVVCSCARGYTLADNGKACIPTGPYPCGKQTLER
Sequence of Coagulation factor X (P00742 235-488 limits assumed): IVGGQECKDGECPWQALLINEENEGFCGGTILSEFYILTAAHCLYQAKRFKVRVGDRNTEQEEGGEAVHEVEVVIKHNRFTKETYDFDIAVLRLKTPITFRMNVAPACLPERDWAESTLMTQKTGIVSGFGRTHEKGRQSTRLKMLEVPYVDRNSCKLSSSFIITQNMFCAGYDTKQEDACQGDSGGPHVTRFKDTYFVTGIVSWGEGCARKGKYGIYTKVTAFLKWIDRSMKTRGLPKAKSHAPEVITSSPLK
Series [4] concerns the target Vitamin K-dependent protein C (Homo sapiens, UniProt P04070). The series is described as follows: Inhibition of activated protein C (unknown origin) using chromogenic L-pyroGlu-L-Pro-L-Arg-p-nitroaniline as substrate by fluorescence assay.
A further series relates to HepG2. The experiment in a line: Cytotoxicity against human HepG2 cells assessed as reduction in cell viability after 48 hrs by CellTiter 96 Aqueous One solution cell proliferation assay. The settings on record: HepG2, 48 h. The format is functional, cell-based. An outline of the steps: (§1)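 Cells grown in DMEM high glucose with 10% heat-inactivated FCS, seeded at 5000/well and left 18 h. Compounds added at 1 nM–100 µM final (0.2% vehicle), n = 4 wells per concentration, with colour blanks. After 48 h, MTS reagent added for 2 h and A490 read. IC50 from a variable-slope sigmoidal fit.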

Another series has as its system HEK293. The experiment in a line: Cytotoxicity against HEK293 cells assessed as reduction in cell viability after 48 hrs by CellTiter 96 Aqueous One solution cell proliferation assay. The settings on record: Homo sapiens, HEK293, 48 h. The format is cell-based. Summed up: as §1
In a further series the test system is HT-1080. The experiment in a line: Cytotoxicity against human HT1080 cells assessed as reduction in cell viability after 48 hrs by CellTiter 96 Aqueous One solution cell proliferation assay. The format is functional, cell-based. The settings on record: HT-1080, 48 h. Summed up: as §1
Series [5] addresses Urokinase-type plasminogen activator (Mus musculus, UniProt P06869). The experiment in a line: Inhibition of mouse uPA using Z-Gly-Gly-Arg-AMC as substrate after 15 mins by fluorescence assay.
For series [6], the system named is Rattus norvegicus. The series is described as follows: Diuretic effect in Sprague-Dawley rat assessed as increase in acetazolamide-induced urine volume at 1.5 mg/kg, iv measured after 6 hrs post dose relative to acetazolamide-treated control. Format: ADME, organism-based. The settings on record: in vivo. An outline of the steps: (§2)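 Male 21-week-old Sprague-Dawley rats, 8 per group. One ip injection of 25 mg/kg acetazolamide (25 mg/mL in 0.9% saline, 1 mL/kg) or vehicle, then one iv injection of 1.5 mg/kg compound (1.5 mg/mL, 1 mL/kg) in 50 mM acetate buffer pH 5.5/5% DMSO, with 0.5% Tween-80 for some compounds. Total urine collected in metabolic cages over 6 h. Urine Na+ and K+ measured on a biochemistry analyzer. Mean ± SEM reported.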

The subject of series [7] is Rattus norvegicus. The series is described as follows: Antikaliuretic effect in Sprague-Dawley rat assessed as increase in acetazolamide-induced Na+ excretion at 1.5 mg/kg, iv measured after 6 hrs post dose relative to acetazolamide-treated control. The format is ADME, organism-based. The settings on record: in vivo. An outline of the steps: as §2
Series [8] relates to Rattus norvegicus. The experiment in a line: Antikaliuretic effect in Sprague-Dawley rat assessed as decrease in acetazolamide-induced K+ excretion at 1.5 mg/kg, iv measured after 6 hrs post dose relative to acetazolamide-treated control. The format is ADME, organism-based. Set-up: scale not given: the % may be the effect or the level left. The settings on record: in vivo. Summed up: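 Male 21-week-old Sprague-Dawley rats, 8 per group. Given 25 mg/kg acetazolamide ip (0.9% saline), then 1.5 mg/kg compound iv (50 mM acetate buffer pH 5.5/5% DMSO, plus 0.5% Tween-80 for some analogs). Vehicle-only group included. Total urine collected in metabolic cages over 6 h. Urine Na+ and K+ measured on a biochemistry analyzer; compared with acetazolamide controls.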

Series [9] concerns the target T2, Epithelial sodium channel subunit gamma (Homo sapiens, UniProt P51170).
T2 sequence (P51170 whole entry): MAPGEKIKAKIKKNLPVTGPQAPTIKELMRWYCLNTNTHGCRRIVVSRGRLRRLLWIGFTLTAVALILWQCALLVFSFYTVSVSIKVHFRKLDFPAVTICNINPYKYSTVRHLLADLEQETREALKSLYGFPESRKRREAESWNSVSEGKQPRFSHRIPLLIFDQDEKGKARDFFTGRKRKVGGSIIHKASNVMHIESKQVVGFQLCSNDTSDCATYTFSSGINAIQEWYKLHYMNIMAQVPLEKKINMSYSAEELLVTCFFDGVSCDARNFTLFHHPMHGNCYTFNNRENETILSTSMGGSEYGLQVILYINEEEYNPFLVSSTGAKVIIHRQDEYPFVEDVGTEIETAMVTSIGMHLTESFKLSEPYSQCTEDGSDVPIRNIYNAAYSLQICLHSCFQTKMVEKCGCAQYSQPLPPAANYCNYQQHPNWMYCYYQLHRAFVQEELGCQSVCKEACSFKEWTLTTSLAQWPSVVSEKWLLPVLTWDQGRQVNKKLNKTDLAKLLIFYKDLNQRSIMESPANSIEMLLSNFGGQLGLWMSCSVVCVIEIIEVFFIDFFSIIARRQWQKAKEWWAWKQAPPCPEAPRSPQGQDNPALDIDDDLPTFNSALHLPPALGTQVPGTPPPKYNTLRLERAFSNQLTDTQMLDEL
The series is described as follows: Inhibition of S-3969-stimulated recombinant human ENaC gamma subunit expressed in HEK293 cells at 10 uM preincubated for 5 mins followed by S-3969 stimulation by FLIPR assay. The format is cell-based. The settings on record: hek293, 10 µM. Summed up:
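HEK-293 cells transfected with human ENaC α, β and γ cDNA together, plated at 20 000 cells/well, incubated overnight at 37 °C. Loaded with membrane-potential red dye for 30 min at 37 °C. Compound preincubated 5 min in HEPES-buffered salt solution (pH 7.4, 0.3% DMSO), then stimulated with 1 µM S-3969, read on FLIPR. Signal normalized to agonist alone (100%) and agonist plus 30 µM benzamil (0%). n = 4 wells.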

Sequence of Urokinase-type plasminogen activator (Mus musculus, UniProt P06869) (P06869 21-178 limits assumed): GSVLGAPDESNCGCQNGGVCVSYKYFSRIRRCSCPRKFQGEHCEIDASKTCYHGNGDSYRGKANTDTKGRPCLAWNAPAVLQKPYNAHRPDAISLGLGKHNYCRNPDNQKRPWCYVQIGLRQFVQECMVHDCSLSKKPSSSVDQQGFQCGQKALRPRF
Sequence of Urokinase-type plasminogen activator (Mus musculus, UniProt P06869) (P06869 180-433 limits assumed): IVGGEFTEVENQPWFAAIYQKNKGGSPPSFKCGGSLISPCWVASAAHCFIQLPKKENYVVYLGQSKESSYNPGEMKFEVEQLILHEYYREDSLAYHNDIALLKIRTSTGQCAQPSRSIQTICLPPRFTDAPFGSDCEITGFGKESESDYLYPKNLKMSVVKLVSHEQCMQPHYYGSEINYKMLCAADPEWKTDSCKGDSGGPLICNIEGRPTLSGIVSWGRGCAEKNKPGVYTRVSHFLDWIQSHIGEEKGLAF
Sequence of Vitamin K-dependent protein C (P04070 43-197 limits assumed): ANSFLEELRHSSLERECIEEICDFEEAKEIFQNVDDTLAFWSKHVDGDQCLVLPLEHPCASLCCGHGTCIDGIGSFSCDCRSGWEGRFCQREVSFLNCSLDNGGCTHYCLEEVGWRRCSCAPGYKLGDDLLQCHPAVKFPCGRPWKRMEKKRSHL
Sequence of Vitamin K-dependent protein C (P04070 212-461 limits assumed): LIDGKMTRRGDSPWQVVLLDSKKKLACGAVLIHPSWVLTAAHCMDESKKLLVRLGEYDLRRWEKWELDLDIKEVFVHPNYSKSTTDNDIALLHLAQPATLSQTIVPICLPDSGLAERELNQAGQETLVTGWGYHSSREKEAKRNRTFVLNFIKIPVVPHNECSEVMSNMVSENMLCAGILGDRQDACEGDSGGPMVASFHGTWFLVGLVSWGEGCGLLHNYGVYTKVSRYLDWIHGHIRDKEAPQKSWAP

As for `COc1ncc(-c2nc(C(=O)NC(=N)N)c(N)nc2N2CCCCCC2)cn1`, the results for the Ki in series [1] and in series [5] were 0.053 µM and 1.61 µM, respectively. Also, the IC50 in [2] was 0.039 µM; in series [3], greater than 20 µM; against Plasminogen, greater than 20 µM; against Prothrombin, greater than 20 µM; against Plasma kallikrein, greater than 50 µM; against Coagulation factor XI, greater than 50 µM. Further, the IC50 on Coagulation factor X is greater than 50 µM; in series [4], greater than 50 µM; in the series with HepG2, 57.3 µM; with HEK293, 74.9 µM; in the series with HT-1080 it was 44.8 µM. The Activity entry is on record as “Non-Toxic” in the series with Rattus norvegicus [6], “Non-Toxic” in the series with Rattus norvegicus [7] and 24% in the series on Rattus norvegicus [8].
With `N=C(N)NC(=O)c1nc(Cl)c(N2CCCCCC2)nc1N` [N,N-HEXAMETHYLENEAMILORIDE], the Ki worked out at 1.36 µM in [1] and 9.31 µM in series [5]. Besides, the IC50 is 2.4 µM in [2]; greater than 10 µM in series [3]; greater than 10 µM against Plasminogen; greater than 10 µM on Prothrombin; greater than 50 µM at Plasma kallikrein; greater than 50 µM on Coagulation factor XI. The IC50 against Coagulation factor X was greater than 50 µM; in [4] it was greater than 50 µM; in the series on HepG2, 20.2 µM; in the series with HEK293, 2.8 µM; with HT-1080, 6.6 µM. Further, the “inhibition (INH)” value in series [9] is given as “Not Active”. The Activity entry with Rattus norvegicus [6] is reported as “Non-Toxic”; in the series with Rattus norvegicus [7] it was “Non-Toxic”; with Rattus norvegicus [8], 24%.
For the compound `N=C(N)NC(=O)c1nc(-c2cc3ccccc3o2)c(N2CCCCCC2)nc1N`, the results for the Ki in series [1] and in series [5] were 0.183 µM and 1.8 µM, respectively. Besides, the IC50 in series [2] is 0.53 µM; in [3], greater than 10 µM; at Plasminogen it was greater than 10 µM; against Prothrombin it was greater than 10 µM; against Plasma kallikrein, 11.3 µM; on Coagulation factor XI, 31 µM. Also, the IC50 against Coagulation factor X was greater than 50 µM; in series [4] it was greater than 50 µM; in the series on HepG2, 12.7 µM; in the series on HEK293, 3.1 µM; with HT-1080 it was 4.6 µM. Moreover, the “inhibition (INH)” value in series [9] was “Not Active”. Besides, the Activity result in the series on Rattus norvegicus [6], in the series with Rattus norvegicus [7] and in the series on Rattus norvegicus [8] was “Non-Toxic” each time.

In general, Ki refers to a measure of affinity in units of concentration, obtained from inhibition or displacement. By IC50 is commonly meant the concentration needed to halve the response being measured.
